From PubChem BioAssay AID602345 (The Scripps Research Institute Molecular Screening Center, 2012)
The source made the active and inactive calls.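 Rule for the calls: active = macrophage DAGL beta lipase probe labeling falls at least half after a 5 mg/kg dose in mice; inactive = 5 mg/kg yields less than half inhibition.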

Biological target: Diacylglycerol lipase-beta (Mus musculus) (UniProt Q91WC9)
Assay: macrophage DAGLb activity after compound dosing – gel ABPP, in-gel fluorescence, mouse, peritoneal macrophages, in vivo study, late-stage follow-up (AID 602345)
Settings: C57 mice i.p., gel ABPP HT-01
In short: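 system = mouse peritoneal macrophage membrane DAGLb, dosed in vivo | reagent = HT-01 activity-based fluorescent probe, 1 µM final | compound = i.p. 5, 10 and 20 mg/kg | schedule = 4 h in vivo exposure, 30 min probe step at 37 °C | measured by = in-gel fluorescence scanning after SDS-PAGE separation | replication = n of 2 mice per group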

Sequence of Diacylglycerol lipase-beta (Mus musculus) (Q91WC9 whole entry, looked up): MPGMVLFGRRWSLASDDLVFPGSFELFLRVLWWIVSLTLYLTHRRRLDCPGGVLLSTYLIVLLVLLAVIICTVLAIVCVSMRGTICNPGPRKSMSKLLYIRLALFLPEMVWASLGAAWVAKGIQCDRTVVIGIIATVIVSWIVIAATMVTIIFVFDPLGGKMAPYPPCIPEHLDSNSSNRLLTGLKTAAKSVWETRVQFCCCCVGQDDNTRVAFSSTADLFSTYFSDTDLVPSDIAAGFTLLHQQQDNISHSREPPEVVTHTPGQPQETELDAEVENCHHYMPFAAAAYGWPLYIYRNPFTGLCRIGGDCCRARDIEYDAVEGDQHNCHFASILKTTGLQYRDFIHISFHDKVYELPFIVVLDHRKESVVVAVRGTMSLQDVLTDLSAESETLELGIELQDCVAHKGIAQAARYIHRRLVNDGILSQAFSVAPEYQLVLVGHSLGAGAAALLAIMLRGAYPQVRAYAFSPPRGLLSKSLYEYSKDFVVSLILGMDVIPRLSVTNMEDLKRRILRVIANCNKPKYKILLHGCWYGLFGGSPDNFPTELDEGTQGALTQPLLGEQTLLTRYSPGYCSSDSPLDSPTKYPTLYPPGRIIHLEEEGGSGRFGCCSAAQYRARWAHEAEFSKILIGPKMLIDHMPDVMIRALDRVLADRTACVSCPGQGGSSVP

| Structure (SMILES) | outcome |
| --- | --- |
| O=C(N1CCCCC1Cc1ccccc1)n1cc(-c2ccc(-c3ccccc3C(F)(F)F)cc2)nn1 (stereo not drawn) | active |
| COc1ccccc1-c1ccc(-c2cn(C(=O)N3CCCCC3Cc3ccccc3)nn2)cc1 (stereo not drawn) | active |
| O=C(N1CCCCC1Cc1ccccc1)n1cc(-c2ccc(-c3ccccc3)cc2)nn1 (stereo not drawn) | active |
